ChEMBL document CHEMBL4689842, “EUbOPEN Chemogenomics Library wave 1” (2021)

Legend:
HEK-293T = assay: Multiplex assay against HEK293T; format: toxicity, cell-based; details: human;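 on Population Tubulin-Different-Phenotype (%): share of the cells with healthy nuclei that show this phenotype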
Method in brief: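 Compound was added to live cells that had been stained at seeding with Hoechst33342, BioTracker Green Microtubule Cytoskeleton Dye, MitoTracker Red and Annexin V Alexa Fluor 680, and imaging followed on a CQ1 microscope at 37°C and 5% CO2. CellPathfinder machine-learning gating divided cells into Hoechst high-intensity objects or normal cells, normal cells into healthy, pyknosed or fragmented nuclei, and pyknosed cells into mitotic or apoptotic. Tubulin, mitochondrial-mass and membrane-permeability phenotypes are per cents of healthy-nucleus cells.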

Fibroblast = assay: Incucyte cell viability with human fibroblast; format: toxicity, cell-based; details: 10 µM, compound concentration 10 uM; further: filed as whole numbers so only -1 and 0 and 1 occur
[1] = 12 h, 1 µM, compound concentration 1 uM, replicate 1
[2] = 12 h, 1 µM, compound concentration 1 uM, replicate 2
[3] = 12 h, 10 µM, compound concentration 10 uM, replicate 1
[4] = 12 h, 10 µM, compound concentration 10 uM, replicate 2
[5] = 24 h, 1 µM, compound concentration 1 uM, replicate 1
[6] = 24 h, 1 µM, compound concentration 1 uM, replicate 2
[7] = 24 h, 10 µM, compound concentration 10 uM, replicate 1
[8] = 24 h, 10 µM, compound concentration 10 uM, replicate 2
[9] = 48 h, 1 µM, compound concentration 1 uM, replicate 1
[10] = 48 h, 1 µM, compound concentration 1 uM, replicate 2
[11] = 48 h, 10 µM, compound concentration 10 uM, replicate 1
[12] = 48 h, 10 µM, compound concentration 10 uM, replicate 2

For `Cc1nc(Cc2cccc(C(F)(F)F)c2)sc1-c1ccc(C(N)=O)nc1` [TP-024n], the “Population Apoptotic (%)” value (HEK-293T; [1]) was 41%, the “Population Fragmented Nuclei (%)” value (HEK-293T; [1]) was 7% and the “Population Healthy Nuclei (%)” value (HEK-293T; [1]) was 53%. The “Population Hoechst High Intensity Objects (%)” value (HEK-293T; [1]) was 14%, the “Population Membrane Permeable-Phenotype (%)” value (HEK-293T; [1]) was 2% and the “Population Mitochondria Different-Phenotype (%)” value (HEK-293T; [1]) was 65%. For the same compound, the “Population Mitotic Cells (%)” value (HEK-293T; [1]) was 58%, the “Population Normal (%)” value (HEK-293T; [1]) was 85% and the “Population Pyknosed Nuclei (%)” value (HEK-293T; [1]) was 39%. For the same compound, the “Population Tubulin-Different-Phenotype (%)” value (HEK-293T; [1]) was 41%, the “Total Cell Count” value (HEK-293T; [1]) was 435 and the “Population Apoptotic (%)” value (HEK-293T; [2]) was 10%. For the same compound, the “Population Fragmented Nuclei (%)” value (HEK-293T; [2]) was 2%, the “Population Healthy Nuclei (%)” value (HEK-293T; [2]) was 47% and the “Population Hoechst High Intensity Objects (%)” value (HEK-293T; [2]) was 5%. For the same compound, the “Population Membrane Permeable-Phenotype (%)” value (HEK-293T; [2]) was 9%, the “Population Mitochondria Different-Phenotype (%)” value (HEK-293T; [2]) was 22% and the “Population Mitotic Cells (%)” value (HEK-293T; [2]) was 89%. For the same compound, the “Population Normal (%)” value (HEK-293T; [2]) was 94%, the “Population Pyknosed Nuclei (%)” value (HEK-293T; [2]) was 50% and the “Population Tubulin-Different-Phenotype (%)” value (HEK-293T; [2]) was 26%. The “Total Cell Count” value (HEK-293T; [2]) was 212, the “Population Apoptotic (%)” value (HEK-293T; [3]) was 50% and the “Population Fragmented Nuclei (%)” value (HEK-293T; [3]) was 11%. For the same compound, the “Population Healthy Nuclei (%)” value (HEK-293T; [3]) was 29%, the “Population Hoechst High Intensity Objects (%)” value (HEK-293T; [3]) was 12% and the “Population Membrane Permeable-Phenotype (%)” value (HEK-293T; [3]) was 0%. The “Population Mitochondria Different-Phenotype (%)” value (HEK-293T; [3]) was 91%, the “Population Mitotic Cells (%)” value (HEK-293T; [3]) was 49% and the “Population Normal (%)” value (HEK-293T; [3]) was 87%. For the same compound, the “Population Pyknosed Nuclei (%)” value (HEK-293T; [3]) was 59%, the “Population Tubulin-Different-Phenotype (%)” value (HEK-293T; [3]) was 59% and the “Total Cell Count” value (HEK-293T; [3]) was 316. The “Population Apoptotic (%)” value (HEK-293T; [4]) was 25%, the “Population Fragmented Nuclei (%)” value (HEK-293T; [4]) was 8% and the “Population Healthy Nuclei (%)” value (HEK-293T; [4]) was 25%. The “Population Hoechst High Intensity Objects (%)” value (HEK-293T; [4]) was 9%, the “Population Membrane Permeable-Phenotype (%)” value (HEK-293T; [4]) was 6% and the “Population Mitochondria Different-Phenotype (%)” value (HEK-293T; [4]) was 66%. The “Population Mitotic Cells (%)” value (HEK-293T; [4]) was 75%, the “Population Normal (%)” value (HEK-293T; [4]) was 90% and the “Population Pyknosed Nuclei (%)” value (HEK-293T; [4]) was 65%. For the same compound, the “Population Tubulin-Different-Phenotype (%)” value (HEK-293T; [4]) was 30%, the “Total Cell Count” value (HEK-293T; [4]) was 141 and the “Population Apoptotic (%)” value (HEK-293T; [5]) was 49%. The “Population Fragmented Nuclei (%)” value (HEK-293T; [5]) was 9%, the “Population Healthy Nuclei (%)” value (HEK-293T; [5]) was 50% and the “Population Hoechst High Intensity Objects (%)” value (HEK-293T; [5]) was 11%. The “Population Membrane Permeable-Phenotype (%)” value (HEK-293T; [5]) was 2%, the “Population Mitochondria Different-Phenotype (%)” value (HEK-293T; [5]) was 55% and the “Population Mitotic Cells (%)” value (HEK-293T; [5]) was 50%. The “Population Normal (%)” value (HEK-293T; [5]) was 88%, the “Population Pyknosed Nuclei (%)” value (HEK-293T; [5]) was 40% and the “Population Tubulin-Different-Phenotype (%)” value (HEK-293T; [5]) was 28%. The “Total Cell Count” value (HEK-293T; [5]) was 429, the “Population Apoptotic (%)” value (HEK-293T; [6]) was 19% and the “Population Fragmented Nuclei (%)” value (HEK-293T; [6]) was 4%. For the same compound, the “Population Healthy Nuclei (%)” value (HEK-293T; [6]) was 62%, the “Population Hoechst High Intensity Objects (%)” value (HEK-293T; [6]) was 2% and the “Population Membrane Permeable-Phenotype (%)” value (HEK-293T; [6]) was 5%. The “Population Mitochondria Different-Phenotype (%)” value (HEK-293T; [6]) was 24%, the “Population Mitotic Cells (%)” value (HEK-293T; [6]) was 80% and the “Population Normal (%)” value (HEK-293T; [6]) was 97%. The “Population Pyknosed Nuclei (%)” value (HEK-293T; [6]) was 33%, the “Population Tubulin-Different-Phenotype (%)” value (HEK-293T; [6]) was 36% and the “Total Cell Count” value (HEK-293T; [6]) was 239. The “Population Apoptotic (%)” value (HEK-293T; [7]) was 51%, the “Population Fragmented Nuclei (%)” value (HEK-293T; [7]) was 11% and the “Population Healthy Nuclei (%)” value (HEK-293T; [7]) was 31%. The “Population Hoechst High Intensity Objects (%)” value (HEK-293T; [7]) was 17%, the “Population Membrane Permeable-Phenotype (%)” value (HEK-293T; [7]) was 3% and the “Population Mitochondria Different-Phenotype (%)” value (HEK-293T; [7]) was 86%. For the same compound, the “Population Mitotic Cells (%)” value (HEK-293T; [7]) was 48%, the “Population Normal (%)” value (HEK-293T; [7]) was 82% and the “Population Pyknosed Nuclei (%)” value (HEK-293T; [7]) was 57%. For the same compound, the “Population Tubulin-Different-Phenotype (%)” value (HEK-293T; [7]) was 52%, the “Total Cell Count” value (HEK-293T; [7]) was 338 and the “Population Apoptotic (%)” value (HEK-293T; [8]) was 36%. For the same compound, the “Population Fragmented Nuclei (%)” value (HEK-293T; [8]) was 10%, the “Population Healthy Nuclei (%)” value (HEK-293T; [8]) was 30% and the “Population Hoechst High Intensity Objects (%)” value (HEK-293T; [8]) was 10%. The “Population Membrane Permeable-Phenotype (%)” value (HEK-293T; [8]) was 2%, the “Population Mitochondria Different-Phenotype (%)” value (HEK-293T; [8]) was 65% and the “Population Mitotic Cells (%)” value (HEK-293T; [8]) was 63%. For the same compound, the “Population Normal (%)” value (HEK-293T; [8]) was 89%, the “Population Pyknosed Nuclei (%)” value (HEK-293T; [8]) was 59% and the “Population Tubulin-Different-Phenotype (%)” value (HEK-293T; [8]) was 50%. For the same compound, the “Total Cell Count” value (HEK-293T; [8]) was 148, the “Population Apoptotic (%)” value (HEK-293T; [9]) was 32% and the “Population Fragmented Nuclei (%)” value (HEK-293T; [9]) was 12%. The “Population Healthy Nuclei (%)” value (HEK-293T; [9]) was 50%, the “Population Hoechst High Intensity Objects (%)” value (HEK-293T; [9]) was 9% and the “Population Membrane Permeable-Phenotype (%)” value (HEK-293T; [9]) was 4%. For the same compound, the “Population Mitochondria Different-Phenotype (%)” value (HEK-293T; [9]) was 25%, the “Population Mitotic Cells (%)” value (HEK-293T; [9]) was 67% and the “Population Normal (%)” value (HEK-293T; [9]) was 90%. The “Population Pyknosed Nuclei (%)” value (HEK-293T; [9]) was 37%, the “Population Tubulin-Different-Phenotype (%)” value (HEK-293T; [9]) was 25% and the “Total Cell Count” value (HEK-293T; [9]) was 594. The “Population Apoptotic (%)” value (HEK-293T; [10]) was 17%, the “Population Fragmented Nuclei (%)” value (HEK-293T; [10]) was 5% and the “Population Healthy Nuclei (%)” value (HEK-293T; [10]) was 80%. The “Population Hoechst High Intensity Objects (%)” value (HEK-293T; [10]) was 2%, the “Population Membrane Permeable-Phenotype (%)” value (HEK-293T; [10]) was 5% and the “Population Mitochondria Different-Phenotype (%)” value (HEK-293T; [10]) was 5%. For the same compound, the “Population Mitotic Cells (%)” value (HEK-293T; [10]) was 82%, the “Population Normal (%)” value (HEK-293T; [10]) was 97% and the “Population Pyknosed Nuclei (%)” value (HEK-293T; [10]) was 13%. For the same compound, the “Population Tubulin-Different-Phenotype (%)” value (HEK-293T; [10]) was 19%, the “Total Cell Count” value (HEK-293T; [10]) was 464 and the “Population Apoptotic (%)” value (HEK-293T; [11]) was 53%. For the same compound, the “Population Fragmented Nuclei (%)” value (HEK-293T; [11]) was 18%, the “Population Healthy Nuclei (%)” value (HEK-293T; [11]) was 27% and the “Population Hoechst High Intensity Objects (%)” value (HEK-293T; [11]) was 12%. For the same compound, the “Population Membrane Permeable-Phenotype (%)” value (HEK-293T; [11]) was 2%, the “Population Mitochondria Different-Phenotype (%)” value (HEK-293T; [11]) was 69% and the “Population Mitotic Cells (%)” value (HEK-293T; [11]) was 46%. For the same compound, the “Population Normal (%)” value (HEK-293T; [11]) was 87%, the “Population Pyknosed Nuclei (%)” value (HEK-293T; [11]) was 53% and the “Population Tubulin-Different-Phenotype (%)” value (HEK-293T; [11]) was 42%. The “Total Cell Count” value (HEK-293T; [11]) was 373, the “Population Apoptotic (%)” value (HEK-293T; [12]) was 46% and the “Population Fragmented Nuclei (%)” value (HEK-293T; [12]) was 10%. The “Population Healthy Nuclei (%)” value (HEK-293T; [12]) was 39%, the “Population Hoechst High Intensity Objects (%)” value (HEK-293T; [12]) was 5% and the “Population Membrane Permeable-Phenotype (%)” value (HEK-293T; [12]) was 6%. The “Population Mitochondria Different-Phenotype (%)” value (HEK-293T; [12]) was 54%, the “Population Mitotic Cells (%)” value (HEK-293T; [12]) was 53% and the “Population Normal (%)” value (HEK-293T; [12]) was 94%. The “Population Pyknosed Nuclei (%)” value (HEK-293T; [12]) was 50%, the “Population Tubulin-Different-Phenotype (%)” value (HEK-293T; [12]) was 60% and the “Total Cell Count” value (HEK-293T; [12]) was 164. The “Growth Rate” value (Fibroblast; 6 h, replicate number 1, timepoint 6 hours) was 0, the “Growth Rate” value (Fibroblast; 12 h, replicate number 1, timepoint 12 hours) was 0 and the “Growth Rate” value (Fibroblast; 18 h, replicate number 1, timepoint 18 hours) was 0. For the same compound, the “Growth Rate” value (Fibroblast; 24 h, replicate number 1, timepoint 24 hours) was 0.
